Data on 19 compounds can be found in ChEMBL document CHEMBL1142774, “Substituted tetraazaacenaphthylenes as potent CRF1 receptor antagonists for the treatment of depression and anxiety” (Bioorg Med Chem Lett, 2005).

One may read the bioavailability as the share of a dose that reaches the circulation, judged against a reference dose that is usually intravenous. A high value points to much systemic uptake. As a reminder, the clearance is a measure of how efficiently the substance is removed, as volume per time. Low values mean inefficient removal, high ones efficient removal.

Data set [1] is described as follows: Displacement of [125I]o-CRF from recombinant human CRF receptors expressed in Chinese Hamster Ovary (CHO) cell membranes. On the technique in general: Displacement assays read how much labelled ligand stays bound in the presence of the test substance.
Data set [2] can be described thus: Brain/Plasma ratio level at 1 hr after a intravenous dose 0.5 mg/kg in rats. Type of data set: ADME, organism-based. On the set-up: dose 0.5 mg/kg, route intravenous. To be noted: rat, read-out: Penetration. The procedure, abridged:
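Hans–Wistar rats were given a single 0.5 mg/kg intravenous dose. Brain and plasma levels were measured at 1 h post-dose, and the brain/plasma ratio was taken from these levels.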

Data set [3] is described as follows: Oral bioavailability in rat at 1 hr (dose 0.5 mg/kg i.v.). Format: ADME, organism-based. To be noted: in vivo, 1 mg/kg. The procedure, abridged: (§1)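 The pharmacokinetic study used Hans–Wistar rats. Each compound was given by the oral route at 1 mg/kg and by the intravenous route at 0.5 mg/kg. Plasma clearance and oral bioavailability were derived from these two administrations.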

Data set [4] in a line: Plasma clearance at 1 hr after a intravenous dose 0.5 mg/kg in rats. Type of data set: ADME, organism-based. On the set-up: dose 0.5 mg/kg, route intravenous. To be noted: rat. The procedure, abridged: as §1

As to `CCC(CC)N1CC2CCN(c3ccc(Cl)cc3Cl)c3nc(C)nc1c32` (stereo unspecified), the “Log IC50” value in data set [1] is recorded as -7.16.
Take `COCC(COC)N1CC2CCN(c3ccc(Cl)cc3Cl)c3nc(C)nc1c32` (stereo unspecified): the “Log IC50” value in data set [1] is recorded as -5.9.
Same read-out and setting: under `CCC(CC)N1CCC2CN(c3ccc(Cl)cc3Cl)c3nc(C)nc1c32` (stereo unspecified) stands -6.74.
For `CCCC(CCC)N1CC2CCN(c3ccc(C(F)(F)F)cc3C(F)(F)F)c3nc(C)nc1c32` (stereo in doubt; 2ad), the Kp at 1 h in data set [2] came out at 1.1. In addition, the bioavailability in data set [3] came to 36%. Besides, in data set [1], the “Log IC50” value is -7.44. In data set [4], this compound gave a clearance of 15 mL/min/kg.
For the compound `CCCC(CCC)n1cc2c3c(nc(C)nc31)N(c1ccc(C#N)cc1C)CC2`, the “Log IC50” value in data set [1] was -7.35.
On the same count and under the same terms, under `CCC(CC)n1cc2c3c(nc(C)nc31)N(c1ccc(C(F)(F)F)cc1C(F)(F)F)CC2` stands -7.58; under `CCCC(CCC)N1CCC2CN(c3ccc(C(F)(F)F)cc3C(F)(F)F)c3nc(C)nc1c32` (stereo unspecified), -7.39.
The same measure, in the same setting: next, `Cc1nc2c3c(n1)N(c1ccc(Cl)cc1Cl)CC3CCN2CC1CC1` (stereo unspecified): -5.35.
As to `CCCC(CCC)N1CCC2CN(c3ccc(Cl)cc3Cl)c3nc(C)nc1c32` (stereo unspecified), in data set [2], the Kp at 1 h was determined as 1.8. In addition, the bioavailability in data set [3] turned out to be 31%. For the same compound, in data set [1], the “Log IC50” value is listed as -7.52. In data set [4], this compound displayed a clearance of 31 mL/min/kg.
Regarding `COCC(COC)Nc1nc(C)nc2c(-c3ccc(Cl)cc3Cl)c(C)nn12`, the “Log IC50” value in data set [1] is listed as -7.42.
On the same count and under the same terms, next, `CCCC(CCC)N1CC2CCN(c3ccc(C(F)(F)F)cc3C(F)(F)F)c3nc(C)nc1c32` (stereo in doubt; 2ah): -7.84.
Same read-out and setting: under `CCC(CC)n1cc2c3c(nc(C)nc31)N(c1ccc(C#N)cc1Cl)CC2` stands -7.21; under `CCCCN(CC)c1nc(C)nc2c1c(C)cn2-c1c(C)cc(C)cc1C` [CP-154526], -7.76; under `CCCC(CCC)N1CC2CCN(c3ccc(C(F)(F)F)cc3C(F)(F)F)c3nc(C)nc1c32` (stereo in doubt; 2ag), -7.55.
Same read-out and setting: next, `CCCC(CCC)N1CC2CCN(c3ccc(Cl)cc3Cl)c3nc(C)nc1c32` (stereo in doubt; 2ae): -7.96.
With `CCCC(CCC)n1cc2c3c(nc(C)nc31)N(c1ccc(C(F)(F)F)cc1C(F)(F)F)CC2`, in data set [2], the Kp at 1 h was found to be 1.3. In addition, in data set [3], the bioavailability stood at 33%. For the same compound, the “Log IC50” value in data set [1] is listed as -7.85. The clearance in data set [4] was found to be 10 mL/min/kg.
For the compound `CCC(CC)n1cc2c3c(nc(C)nc31)N(c1ccc(C#N)cc1C)CC2`, in data set [1], the “Log IC50” value is on record as -7.57.
Consider `CCCC(CCC)N1CC2CCN(c3ccc(Cl)cc3Cl)c3nc(C)nc1c32` (stereo in doubt; 2af), for which the “Log IC50” value in data set [1] is given as -7.89.
In the case of `CCCC(CCC)N1CC2CCN(c3ccc(Cl)cc3Cl)c3nc(C)nc1c32` (stereo in doubt; 2ac), in data set [2], the Kp at 1 h stood at 2. Also, the bioavailability in data set [3] turned out to be 14%. Further, the “Log IC50” value in data set [1] is -7.65. Also, the clearance in data set [4] came to 32 mL/min/kg.
